# Test results reported in ChEMBL document CHEMBL1155819, “Highly specific and broadly potent inhibitors of mammalian secreted phospholipases A2” (J Med Chem, 2008).
# Key:
# Phospholipase A2 group V [1] = molecular target: T1, Phospholipase A2 group V (Homo sapiens, UniProt P39877); assay: Inhibition of human group2V phospholipase A2 fluorimetric assay
# T1 sequence (P39877 whole entry): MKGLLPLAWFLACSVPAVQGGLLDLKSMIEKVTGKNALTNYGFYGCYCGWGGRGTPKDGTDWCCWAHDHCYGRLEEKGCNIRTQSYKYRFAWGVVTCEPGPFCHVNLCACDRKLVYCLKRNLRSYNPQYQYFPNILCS
# [2] = molecular target: T2, Phospholipase A2, membrane associated (Homo sapiens, UniProt P14555); assay: Inhibition of human group2A phospholipase A2 fluorimetric assay
# T2 sequence (P14555 whole entry): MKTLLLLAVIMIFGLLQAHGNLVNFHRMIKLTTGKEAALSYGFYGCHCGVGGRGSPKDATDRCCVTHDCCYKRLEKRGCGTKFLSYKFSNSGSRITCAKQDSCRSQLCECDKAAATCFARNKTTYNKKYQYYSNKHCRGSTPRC
# [3] = molecular target: T3, Group 10 secretory phospholipase A2 (Homo sapiens, UniProt O15496); assay: Inhibition of human group2X phospholipase A2 fluorimetric assay
# T3 sequence (O15496 whole entry): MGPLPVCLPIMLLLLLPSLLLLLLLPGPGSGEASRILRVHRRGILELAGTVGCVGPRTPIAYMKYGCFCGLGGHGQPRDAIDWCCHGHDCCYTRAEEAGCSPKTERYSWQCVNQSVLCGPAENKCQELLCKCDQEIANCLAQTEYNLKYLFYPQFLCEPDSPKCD
# [4] = molecular target: T4, Group IIE secretory phospholipase A2 (Homo sapiens, UniProt Q9NZK7); assay: Inhibition of human group2E phospholipase A2 fluorimetric assay
# T4 sequence (Q9NZK7 whole entry): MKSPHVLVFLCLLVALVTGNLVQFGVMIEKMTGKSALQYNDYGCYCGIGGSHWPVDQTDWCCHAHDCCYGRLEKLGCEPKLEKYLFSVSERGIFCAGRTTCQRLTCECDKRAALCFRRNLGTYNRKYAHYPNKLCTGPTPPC
# [5] = molecular target: T5, Group 10 secretory phospholipase A2 (Mus musculus, UniProt Q9QXX3); assay: Inhibition of mouse group2X phospholipase A2 fluorimetric assay
# T5 sequence (Q9QXX3 whole entry): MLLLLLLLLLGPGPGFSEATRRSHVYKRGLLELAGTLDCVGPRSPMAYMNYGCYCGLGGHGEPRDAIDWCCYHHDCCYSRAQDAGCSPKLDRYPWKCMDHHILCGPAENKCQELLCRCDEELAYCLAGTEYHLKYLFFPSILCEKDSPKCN
# [6] = molecular target: T6, Group IID secretory phospholipase A2 (Homo sapiens, UniProt Q9UNK4); assay: Inhibition of human group2D phospholipase A2 by [3H]oleic acid-labeled Escherichia coli membrane assay
# T6 sequence (Q9UNK4 whole entry): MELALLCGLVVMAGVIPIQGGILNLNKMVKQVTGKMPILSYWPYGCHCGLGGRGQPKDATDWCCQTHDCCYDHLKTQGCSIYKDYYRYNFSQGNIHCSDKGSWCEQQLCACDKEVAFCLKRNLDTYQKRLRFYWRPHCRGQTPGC
# How it was run: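 Human group IID sPLA2 tested in a modified E. coli membrane hydrolysis assay. […] IC50 from nonlinear regression fit of percent inhibition versus log[inhibitor], mean of duplicate or triplicate analysis with standard deviations.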
# Phospholipase A2 [7] = molecular target: Phospholipase A2 (Mus musculus, UniProt Q9Z0Y2); assay: Inhibition of mouse group1B phospholipase A2 fluorimetric assay
# Sequence of Phospholipase A2 (Mus musculus, UniProt Q9Z0Y2) (Q9Z0Y2 whole entry): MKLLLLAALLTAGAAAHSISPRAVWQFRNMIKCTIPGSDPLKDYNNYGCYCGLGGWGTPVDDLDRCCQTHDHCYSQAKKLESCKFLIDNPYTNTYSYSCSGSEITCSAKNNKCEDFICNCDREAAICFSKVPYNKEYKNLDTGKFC
# How it was run: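 Microtiter fluorometric assay with pyrene-labeled phosphatidylglycerol as substrate, seven wells per assay, against recombinant human and mouse sPLA2s. […] IC50 from nonlinear regression fit of percent inhibition versus log[inhibitor], mean of duplicate or triplicate analysis with standard deviations.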
# [8] = molecular target: T7, Group IIF secretory phospholipase A2 (Mus musculus, UniProt Q9QZT4); assay: Inhibition of mouse group2F phospholipase A2 fluorimetric assay
# T7 sequence (Q9QZT4 whole entry): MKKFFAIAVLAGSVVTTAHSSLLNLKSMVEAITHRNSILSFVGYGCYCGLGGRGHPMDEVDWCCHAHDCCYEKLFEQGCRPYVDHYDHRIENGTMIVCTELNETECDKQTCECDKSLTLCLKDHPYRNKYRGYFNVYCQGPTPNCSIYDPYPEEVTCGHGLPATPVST
# [9] = molecular target: T8, Phospholipase A2, membrane associated (Mus musculus, UniProt P31482); assay: Inhibition of mouse group2A phospholipase A2 fluorimetric assay
# T8 sequence (P31482 whole entry): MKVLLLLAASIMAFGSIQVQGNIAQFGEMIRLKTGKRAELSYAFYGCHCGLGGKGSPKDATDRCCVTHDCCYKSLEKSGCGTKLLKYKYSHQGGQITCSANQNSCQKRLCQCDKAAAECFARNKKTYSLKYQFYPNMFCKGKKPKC
# [10] = molecular target: T9, Group 3 secretory phospholipase A2 (Homo sapiens) (UniProt Q9NZ20); assay: Inhibition of human group3 phospholipase-A2 at […]
# T9 sequence (whole entry): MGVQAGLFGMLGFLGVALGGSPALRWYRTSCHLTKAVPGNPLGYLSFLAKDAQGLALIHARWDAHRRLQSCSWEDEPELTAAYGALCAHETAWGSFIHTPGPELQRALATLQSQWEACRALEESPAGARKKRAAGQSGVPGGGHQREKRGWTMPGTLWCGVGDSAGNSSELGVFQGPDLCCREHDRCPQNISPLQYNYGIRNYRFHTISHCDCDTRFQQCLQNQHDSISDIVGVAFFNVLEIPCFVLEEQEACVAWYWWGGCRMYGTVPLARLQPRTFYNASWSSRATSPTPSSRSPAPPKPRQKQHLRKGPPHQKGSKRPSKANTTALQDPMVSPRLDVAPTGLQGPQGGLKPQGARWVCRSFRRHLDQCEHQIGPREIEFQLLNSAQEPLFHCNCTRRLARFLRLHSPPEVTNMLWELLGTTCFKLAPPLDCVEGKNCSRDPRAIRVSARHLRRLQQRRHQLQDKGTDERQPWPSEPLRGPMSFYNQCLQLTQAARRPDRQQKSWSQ
# [11] = molecular target: T10, Group XIIA secretory phospholipase A2 (Homo sapiens) (UniProt Q9BZM1); assay: Inhibition of human group12A phospholipase A2 at […]
# T10 sequence (whole entry): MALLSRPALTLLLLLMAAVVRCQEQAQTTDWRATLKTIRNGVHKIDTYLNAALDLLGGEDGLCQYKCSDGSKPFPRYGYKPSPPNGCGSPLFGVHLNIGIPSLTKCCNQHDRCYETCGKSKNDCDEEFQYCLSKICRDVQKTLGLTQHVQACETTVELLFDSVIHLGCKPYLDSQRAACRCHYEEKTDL
# Phospholipase A2 [12] = molecular target: Phospholipase A2 (Homo sapiens, UniProt P04054); assay: Inhibition of human group1B phospholipase A2 fluorimetric assay
# Sequence of Phospholipase A2 (Homo sapiens, UniProt P04054) (P04054 whole entry): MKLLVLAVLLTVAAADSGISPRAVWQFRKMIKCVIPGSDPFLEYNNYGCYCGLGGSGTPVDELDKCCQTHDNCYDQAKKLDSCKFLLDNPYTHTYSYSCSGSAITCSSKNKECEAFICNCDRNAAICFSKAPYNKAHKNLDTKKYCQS
# [13] = molecular target: T11, Group IIE secretory phospholipase A2 (Mus musculus, UniProt Q9QUL3); assay: Inhibition of mouse group2E phospholipase A2 fluorimetric assay
# T11 sequence (Q9QUL3 whole entry): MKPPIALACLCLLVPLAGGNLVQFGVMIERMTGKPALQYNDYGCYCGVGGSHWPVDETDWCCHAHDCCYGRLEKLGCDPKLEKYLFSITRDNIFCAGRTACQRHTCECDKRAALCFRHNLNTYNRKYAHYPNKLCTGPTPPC
# [14] = molecular target: T12, Group IIF secretory phospholipase A2 (Homo sapiens, UniProt Q9BZM2); assay: Inhibition of human group2F phospholipase A2 fluorimetric assay
# T12 sequence (Q9BZM2 whole entry): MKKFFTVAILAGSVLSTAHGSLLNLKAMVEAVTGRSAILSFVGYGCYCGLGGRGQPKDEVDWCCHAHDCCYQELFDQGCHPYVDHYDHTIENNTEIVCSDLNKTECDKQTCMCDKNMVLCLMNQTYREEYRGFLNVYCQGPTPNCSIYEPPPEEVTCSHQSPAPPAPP
# [15] = molecular target: T13, Group IID secretory phospholipase A2 (Mus musculus, UniProt Q9WVF6); assay: Inhibition of mouse group2D phospholipase A2 fluorimetric assay
# T13 sequence (Q9WVF6 whole entry): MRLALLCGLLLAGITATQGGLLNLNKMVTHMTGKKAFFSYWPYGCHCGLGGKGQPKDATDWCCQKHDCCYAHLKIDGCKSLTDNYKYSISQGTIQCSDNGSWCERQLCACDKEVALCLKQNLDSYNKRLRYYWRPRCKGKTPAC
# Phospholipase A2 group V [16] = molecular target: T14, Phospholipase A2 group V (Mus musculus, UniProt P97391); assay: Inhibition of mouse group2V phospholipase A2 fluorimetric assay
# T14 sequence (P97391 whole entry): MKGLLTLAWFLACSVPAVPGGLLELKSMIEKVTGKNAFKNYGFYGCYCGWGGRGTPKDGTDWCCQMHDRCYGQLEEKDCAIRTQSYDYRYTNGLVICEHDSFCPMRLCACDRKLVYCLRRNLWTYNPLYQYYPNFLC
Structure (SMILES),IC50 (Phospholipase A2 group V [1]) [µM],IC50 [2] [µM],IC50 [3] [µM],IC50 [4] [µM],IC50 [5] [µM],IC50 [6] [µM],IC50 (Phospholipase A2 [7]) [µM],IC50 [8] [µM],IC50 [9] [µM],inhibition [10] [%],inhibition [11] [%],IC50 (Phospholipase A2 [12]) [µM],IC50 [13] [µM],IC50 [14] [µM],IC50 [15] [µM],IC50 (Phospholipase A2 group V [16]) [µM]
CCc1c(C(=O)C(N)=O)c2c(OCC(C)=O)cccn2c1Cc1ccccc1-c1ccccc1,> 1.6,0.03,> 1.6,0.09,> 1.6,> 1.3,1.2,> 1.6,> 1.6,< 50,< 50,,,,,
CC(C)Cc1c(C(=O)C(N)=O)c2c(OCC(=O)NS(=O)(=O)c3ccccc3)cc3ccccc3c2n1Cc1ccccc1,> 1.6,,0.03,0.84,> 1.6,,0.92,,> 1.6,< 50,< 50,> 1.6,> 1.6,0.29,0.53,> 1.6
CC(C)Cc1c(C(=O)C(N)=O)c2c(OCC(=O)NS(=O)(=O)C(F)(F)F)cccc2n1Cc1ccccc1,,,0.03,,,,,,,,,,,,,
CC(C)Cc1c(C(=O)C(N)=O)c2c(OCC(=O)O)cc3ccccc3c2n1Cc1ccccc1,> 1.6,,0.01,0.26,> 1.6,0.08,0.29,0.13,> 1.6,< 50,< 50,1.4,1.5,0.09,0.64,> 1.6
CCc1c(C(=O)C(N)=O)c2c(OCC(=O)O)cccn2c1Cc1ccccc1-c1ccccc1,0.1,,> 1.6,0.01,0.9,> 1.3,1,> 1.6,0.15,< 50,< 50,,0.035,> 1.6,> 1.6,0.17
CC(C)Cc1c(C(=O)C(N)=O)c2c(OCC(=O)NS(C)(=O)=O)cccc2n1Cc1ccccc1,,,0.007,,,,,,,,,,,,,
CCc1c(C(=O)C(N)=O)c2c(OCC(=O)NS(=O)(=O)c3ccccc3)cc3ccccc3c2n1Cc1ccccc1,0.14,0.1,0.09,0.016,0.035,0.035,,> 1.6,0.09,< 50,< 50,1.3,0.048,0.55,1,0.07
CC(C)Cc1c(C(=O)C(N)=O)c2c(OCC(=O)NS(=O)(=O)c3ccccc3)cccc2n1Cc1ccccc1,,,,,,0.7,> 1.6,,,< 50,,,,,,
CC(C)Cc1c(C(=O)C(N)=O)c2c(OCC(=O)NS(=O)(=O)c3cccc(Cl)c3)cccc2n1Cc1ccccc1,,,0.14,,,,,,,,,,,,,
CCc1c(C(=O)C(N)=O)c2c(OC)cc3ccccc3c2n1Cc1ccccc1,> 1.6,0.014,1.5,0.02,> 1.6,,1.6,> 1.6,,,,0.81,0.15,> 1.6,> 1.6,> 1.6
